≈ marks a conversion by molar mass, not a printed value.
Legend:
Canis familiaris [1] = experiment: Ratio of compound fAUC in beagle dog at 11 mg/kg, iv bid for 7 days to polymyxin B fAUC in beagle dog at 6 mg/kg, iv bid for 7 days; assay type: ADME, organism-based, Canis lupus familiaris; settings: in vivo, 168 h
[2] = Ratio of fAUC in ICR mouse neutropenic infection model to MIC for Pseudomonas aeruginosa assessed during measurement of 1 log decrease parameter; assay type: functional
[3] = Ratio of fAUC in ICR mouse neutropenic infection model to MIC for Pseudomonas aeruginosa assessed during measurement of statis parameter; assay type: functional
[4] = Ratio of fAUC in ICR mouse neutropenic infection model to MIC for Pseudomonas aeruginosa assessed during measurement of 50% of maximal efficacy; assay type: functional
[5] = Ratio of fAUC in ICR mouse neutropenic infection model to MIC for Pseudomonas aeruginosa assessed during measurement of exposure index required for 80%; assay type: functional
[6] = Plasma protein binding in ICR mouse neutropenic infection model; assay type: ADME, cell-free; settings: read-out: PPB (converted)
Pseudomonas aeruginosa [7] = experiment: Antibacterial activity against Pseudomonas aeruginosa 1402 assessed as growth inhibition by broth microdilution method; assay type: functional
How it was run: (§1)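 CLSI broth microdilution MIC against P. aeruginosa 1401 (PA01) and 1402 (UC12120), the two strains used in the mouse thigh model.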

Mus musculus = experiment: fAUC in ICR mouse neutropenic infection model at 12.5 to 75 mg/kg, sc; assay type: ADME, organism-based; design: dose 12.5-75 mg/kg, route subcutaneous; settings: in vivo
How it was run: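 Infected neutropenic female ICR mice (~25 g; cyclophosphamide 150 and 100 mg/kg IP at 4 and 1 days before inoculation) received single SC doses of 12.5–75 mg/kg. Six mice per time point were sampled by cardiac puncture at eight times over 12 h, and plasma was assayed by LC-MS.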

[8] = Fraction unbound in beagle dog plasma; assay type: ADME, cell-free, Canis lupus familiaris
Canis familiaris [9] = experiment: fAUC in beagle dog at 11 mg/kg, iv bid administered as bolus dose for 7 days measured at 1 to 7 days; assay type: ADME, organism-based, Canis lupus familiaris; design: dose 11 mg/kg, route intravenous; settings: in vivo
Canis familiaris [10] = experiment: fAUC in beagle dog at 20 mg/kg, iv bid administered as bolus dose for 7 days measured at 1 to 7 days; assay type: ADME, organism-based, Canis lupus familiaris; design: dose 20 mg/kg, route intravenous; settings: in vivo
Canis familiaris [11] = experiment: fAUC in beagle dog at 5 mg/kg, iv bid administered as bolus dose for 7 days measured at 1 to 7 days; assay type: ADME, organism-based, Canis lupus familiaris; design: dose 5 mg/kg, route intravenous; settings: in vivo
[12] = Fraction unbound in Wistar Han rat plasma; assay type: ADME, cell-free
Canis familiaris [13] = experiment: Nephrotoxicity in beagle dog assessed as incidence of necrotic kidney lesions at 5 to 20 mg/kg, iv bid administered as bolus dose for 7 days measured at 1 to 7 days by microscopic analysis; assay type: toxicity, organism-based, Canis lupus familiaris; design: route intravenous; settings: in vivo
How it was run: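 Male and female Beagle dogs, 5–11 kg, received IV bolus twice daily (≥6 h apart) for 7 days at 0 (0.9% saline), 5, 11 or 20 mg/kg/day. Necropsy was the day after the last dose. Kidney proximal tubules were examined microscopically for degeneration/regeneration and graded in severity. Incidence is given as animals with lesions over animals tested.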

Rattus norvegicus [14] = experiment: fAUC in Wistar Han rat at 8 mg/kg, iv bid administered as bolus dose for 7 days measured at 1 to 7 days; assay type: ADME, organism-based; design: dose 8 mg/kg, route intravenous; settings: in vivo
Rattus norvegicus [15] = experiment: fAUC in Wistar Han rat at 4 mg/kg, iv bid administered as bolus dose for 7 days measured at 1 to 7 days; assay type: ADME, organism-based; design: dose 4 mg/kg, route intravenous; settings: in vivo
Rattus norvegicus [16] = experiment: Nephrotoxicity in Wistar Han rat assessed as incidence of necrotic kidney lesions at 4 to 8 mg/kg, iv bid administered as bolus dose for 7 days measured at 1 to 7 days by microscopic analysis; assay type: toxicity, organism-based; design: route intravenous; settings: in vivo
How it was run: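 Male Wistar Han IGS rats, 6–9 weeks old, received IV bolus twice daily (≥6 h apart) for 7 days at 0 (0.9% saline), 4 or 8 mg/kg/day. Necropsy was the day after the last dose. Kidneys were weighed and examined microscopically for proximal tubule epithelial degeneration/regeneration, graded minimal to severe. Incidence is given as animals with lesions over animals tested.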

[17] = Cytotoxicity against human RPTEC after 24 hrs by LDH assay; assay type: cell-based; settings: RPTEC cells, read-out: TC50
How it was run: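 Primary human renal proximal tubule epithelial cells in REGM (EGF, hydrocortisone, epinephrine, insulin, T3, transferrin, gentamycin/amphotericin-B, FBS). After 72 h of growth at 37 °C, 5% CO2, cells were exposed for 24 h to aqueous compound at 100, 67, 44, 30, 20 and 13 μM. LDH release into the supernatant was measured by kit and TC50 (μM) derived, with PMB and PMBN as controls.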

Escherichia coli = experiment: Antibacterial activity against polymyxin-sensitive Escherichia coli isolate 1 assessed as growth inhibition by broth microdilution method; assay type: functional
Klebsiella pneumoniae = experiment: Antibacterial activity against polymyxin-sensitive ESBL-positive Klebsiella pneumoniae clinical isolate 3700 assessed as growth inhibition by broth microdilution method; assay type: functional
Acinetobacter baumannii [18] = experiment: Antibacterial activity against polymyxin-sensitive Acinetobacter baumannii clinical isolate 3167 assessed as growth inhibition by broth microdilution method; assay type: functional
Acinetobacter baumannii [19] = experiment: Antibacterial activity against polymyxin-resistant Acinetobacter baumannii clinical isolate 1649 assessed as growth inhibition by broth microdilution method; assay type: functional
Acinetobacter baumannii [20] = experiment: Bactericidal activity against polymyxin-resistant Acinetobacter baumannii clinical isolate 1649; assay type: functional
Pseudomonas aeruginosa [21] = experiment: Antibacterial activity against polymyxin-sensitive Pseudomonas aeruginosa 1401 assessed as growth inhibition by broth microdilution method; assay type: functional; how it was run: as §1
Pseudomonas aeruginosa [22] = experiment: Antibacterial activity against polymyxin-resistant Pseudomonas aeruginosa clinical isolate 1646 assessed as growth inhibition by broth microdilution method; assay type: functional
How it was run: (§2)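 Test strain PA-1646 is a P. aeruginosa isolate with a mutated PmrAB two-component system. The system is constitutively active, so the modified lipid A moiety is constantly expressed on the cell surface, giving a polymyxin-resistant phenotype.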

Pseudomonas aeruginosa [23] = experiment: Bactericidal activity against polymyxin-resistant Pseudomonas aeruginosa clinical isolate 1646; assay type: functional; how it was run: as §2
Pseudomonas aeruginosa [24] = experiment: Antibacterial activity against polymyxin-resistant Pseudomonas aeruginosa clinical isolates assessed as growth inhibition by broth microdilution method

## CC(C)C[C@@H]1NC(=O)[C@@H](Cc2ccccc2)NC(=O)[C@H](CCN)NC(=O)[C@@H](NC(=O)[C@H](CN)NC(=O)[C@@H](NC(=O)[C@H](CCN)NC(=O)c2ccc(=O)n(-c3ccccc3)c2)[C@@H](C)O)CCNC(=O)[C@H]([C@@H](C)O)NC(=O)[C@H](CCN)NC(=O)[C@H](CCN)NC1=O
Canis familiaris [1]
  fAUC ratio: 1.5
[2]
  fAUC/MIC: 109.63
[3]
  fAUC/MIC: 85.26
[4]
  fAUC/MIC: 87.92
[5]
  fAUC/MIC: 157.55
[6]
  fraction unbound: 0.54
Pseudomonas aeruginosa [7]
  MIC: 0.5 µg/mL
Mus musculus
  fAUC: 7200 ng·h/mL
[8]
  fraction unbound: 0.58
Canis familiaris [9]
  fAUC: 64000 ng·h/mL
Canis familiaris [10]
  fAUC: 114000 ng·h/mL
Canis familiaris [11]
  fAUC: 20000 ng·h/mL
[12]
  fraction unbound: 0.81
Canis familiaris [13]
  Activity: Toxic
Rattus norvegicus [14]
  fAUC: 29000 ng·h/mL
Rattus norvegicus [15]
  fAUC: 13000 ng·h/mL
Rattus norvegicus [16]
  Activity: Non-toxic
[17]
  CC50 at 24 h: > 100 µM
Escherichia coli
  MIC50: 1 µg/mL
  MIC90: 2 µg/mL
Klebsiella pneumoniae
  MIC50: 0.5 µg/mL
  MIC90: 1 µg/mL
Acinetobacter baumannii [18]
  MIC50: 2 µg/mL
  MIC90: 2 µg/mL
Acinetobacter baumannii [19]
  MIC50: 4 µg/mL
  MIC90: 16 µg/mL
Acinetobacter baumannii [20]
  MBC: 2 µg/mL (≈ 1.6 µM)
Pseudomonas aeruginosa [21]
  MIC50: 1 µg/mL
  MIC90: 2 µg/mL
Pseudomonas aeruginosa [22]
  MIC: 4 µg/mL
  MIC50: 2 µg/mL
Pseudomonas aeruginosa [23]
  MBC: 8 µg/mL (≈ 6.42 µM)
Pseudomonas aeruginosa [24]
  MIC90: 8 µg/mL

From ChEMBL document CHEMBL2396592, “Discovery of Dap-3 polymyxin analogues for the treatment of multidrug-resistant Gram-negative nosocomial infections” (J Med Chem, 2013)
